The list is not random: actives were taken first. Their share in the collection is about 0.95%.
CAL PDZ FP-1 – human CAL PDZ-peptide interaction inhibition; Q9HD26; purified CAL PDZ, TMR-peptide fluorescence polarization, 1 h; inhibition, % at 20 µM; hit rate 0.02% among 330,000; AID 504414;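 active = highest replicate inhibition of at least 40%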;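 note: plate controls were DMSO neutral control wells for no effect and unlabeled competitor peptide control wells for full effect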
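System: tagged CAL PDZ domain. Schedule: 1 h room-temperature incubation prior to read. Signal: fluorescence polarization (mP). Measure: percent inhibition from loss of millipolarization.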
PvdQ inh – P. aeruginosa PvdQ acylase inhibition; purified PvdQ acylase, fluorescence plate reader; inhibition, % at 10 µM; hit rate 0.063% among 340,000; AID 488965; in the data active = inhibition above about 30%, passing the limit was not always enough;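 note: 0% = vehicle neutral wells and 100% = reference inhibitor wells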
miR122 inh – miR-122 inhibition in Huh7 cells | activation (reporter increase), % at 12.5 µM | hit rate 0.3% among 340,000 | Huh7 miR-122 Renilla luciferase sensor, 48 h; neutral wells = 0, positive control = 100;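 active = mean replicate activation score at least 90 and every replicate individually at or above 90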;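 note: higher luciferase means less miR-122 activity so hits act as miR-122 inhibitors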
CAL PDZ FP-2 – CAL PDZ (human) peptide binding inhibition | Q9HD26 | purified CAL PDZ, TMR-peptide fluorescence polarization, 1 h | inhibition, % at 24.9 µM | hit rate 0.92% among 300,000;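 active = mean inhibition of at least 30% with at least half of replicates also reaching 30%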;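 note: 0% = DMSO neutral control and 100% = excess unlabeled competitor peptide PRC23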
* = called active by the depositor; ! = not active in a repeat; [ ] = dose if it differs, or a comment.

CCNc1c([N+](=O)[O-])c(=O)oc2ccccc12 was read as CAL PDZ FP-1 -2, PvdQ inh -11 and CAL PDZ FP-2 56*.
COc1ccc(-n2nnnc2SCC(=O)c2cc3ccccc3o2)cc1 was read as CAL PDZ FP-1 2, PvdQ inh 9, miR122 inh -1 and CAL PDZ FP-2 -2.
For Cc1ccc(C(=O)N(CC(=O)NC2CCCC2)c2ccccc2F)s1 the results were miR122 inh 5.
Screening O=C(CSc1nc2c(c(=O)n1-c1ccc(Br)cc1)SCC2)Nc1nccs1 returned CAL PDZ FP-1 0, PvdQ inh 19, miR122 inh -1 and CAL PDZ FP-2 -5.
For Cc1nc(SCCC(=O)O)c2cc(-c3ccccc3)sc2n1 the results were CAL PDZ FP-1 -2, PvdQ inh -6, miR122 inh -1 and CAL PDZ FP-2 55*.
Screening Cc1ccc(S(=O)(=O)N2CCCCC2)cc1NC(=O)C1CC1 returned CAL PDZ FP-1 -1, PvdQ inh 8, miR122 inh 0 and CAL PDZ FP-2 -4.
Screening CCCn1c(O)c(/C=C2\C=NN=C2c2ccccc2)sc1=S returned CAL PDZ FP-1 -1, PvdQ inh -19 and miR122 inh -7.
Screening C[C@]12c3[nH]c4cc(-c5ccco5)ccc4c3CCN1C(=O)[C@@H](CC(=O)NCCC1=CCCCC1)C[C@@H]2C(=O)N1CCCCC1 returned CAL PDZ FP-1 0, PvdQ inh -12, miR122 inh -1 and CAL PDZ FP-2 48*.
`Cc1cc(F)ccc1NC(=O)c1cc(S(=O)(=O)N2CCCC2)cn1C` gave CAL PDZ FP-1 0, PvdQ inh -8, miR122 inh -2 and CAL PDZ FP-2 69*.
For COC(=O)c1cc2ccsc2n1Cc1cccc(F)c1 the results were CAL PDZ FP-1 0, PvdQ inh -8 and CAL PDZ FP-2 79*.
For COc1cccc(NC(=O)CCS(=O)(=O)c2cccs2)c1 the results were CAL PDZ FP-1 -2, PvdQ inh -15, miR122 inh -4 and CAL PDZ FP-2 72*.
CCN(CC)CCCNC(=O)c1cn(CC(C)C)c(=O)c2c1c1ccccc1n2C was read as CAL PDZ FP-1 -1, PvdQ inh -20, miR122 inh -2 and CAL PDZ FP-2 50*.
Screening CCn1ncc(Br)c1C(=O)Nc1cccc(F)c1 returned CAL PDZ FP-1 23, PvdQ inh -21 and CAL PDZ FP-2 33*.
CS(=O)(=O)N(CC(=O)NCc1ccc2c(c1)OCO2)c1cccc(Cl)c1 was read as CAL PDZ FP-1 -1, PvdQ inh -18, miR122 inh -3 and CAL PDZ FP-2 3.
For O=C(COc1ccccc1F)c1ccc(O)cc1O the results were CAL PDZ FP-1 -1, PvdQ inh -5, miR122 inh 218* and CAL PDZ FP-2 -4.
O=C(NCc1ccco1)C(NS(=O)(=O)c1cccc2nsnc12)c1ccccc1 (stereo not given) was read as CAL PDZ FP-1 0, PvdQ inh 7, miR122 inh 7 and CAL PDZ FP-2 -2.
For CCn1nc(C)c(CNC(=O)c2ccc(OC3CCN(Cc4ccccn4)CC3)cc2)c1C the results were CAL PDZ FP-1 -1, PvdQ inh -11, miR122 inh -4 and CAL PDZ FP-2 50*.
Screening CCCCCCC(=O)Oc1cccc(N2C(=O)C3CCCCC3C2=O)c1 (stereo not given) returned CAL PDZ FP-1 0, PvdQ inh -9 and CAL PDZ FP-2 79*.
Screening O=C(C1CC1)N1CCc2cc(S(=O)(=O)NCCCN3CCCCC3)ccc21 returned CAL PDZ FP-1 -1, PvdQ inh -11, miR122 inh 1 and CAL PDZ FP-2 0.
`COc1ccc(NC2CCCN(C(=O)c3csc(C(C)C)n3)C2)cc1` (stereo not given) gave CAL PDZ FP-1 1, PvdQ inh -8, miR122 inh -2 and CAL PDZ FP-2 93*.
`COc1ccc(NC(=O)C(=O)NCC2CCCN2S(=O)(=O)c2ccc(C)cc2)cc1` (stereo not given) gave CAL PDZ FP-1 -2, PvdQ inh 0 and CAL PDZ FP-2 -5.
Screening NC(=O)c1cn(Cc2c(F)cccc2F)nn1 returned CAL PDZ FP-1 0, PvdQ inh -10, miR122 inh -7 and CAL PDZ FP-2 4.
For O=S1(=O)CC/C(=N\Nc2ccccc2)c2ccsc21 the results were CAL PDZ FP-1 -1, PvdQ inh -1 and CAL PDZ FP-2 33*.
